According to ChEMBL document CHEMBL3877243, “Synthesis and biological evaluation of novel pentacyclic triterpene α-cyclodextrin conjugates as HCV entry inhibitors” (Eur J Med Chem, 2016):
pIC50: −log10 of the molar value. ≈ marks a conversion by molar mass, not a printed value. Calls of active or inactive are those of the source. The rule behind the calls is not given here.

How the values were obtained:
[1] = Aqueous solubility of the compound by HPLC method; format: physicochemical; settings: buffer
[2] = Cytotoxicity against MDCK cells measured after 48 hrs by alamar blue assay; format: toxicity, cell-based, Canis lupus familiaris; settings: dog
How it was run: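 MDCK cells were seeded at 1 × 10⁴ per well and allowed to adhere for 16 h at 37 °C in 5% CO₂. Compounds were added at 0.1, 1, 10 and 100, in triplicate, against 1% DMSO controls, for 48 h. AlamarBlue was then added for 2 h and fluorescence read (ex 530, em 590 nm). Percent viability gave CC50.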

Hepatitis C virus [3] = assay: Antiviral activity against HCV pseudoparticle harboring HCV envelope protein E1 and E2 and HIV proviral DNA assessed as inhibition of pseudoparticle entry into human Huh7 cells at 5 uM measured after 3 days by luciferase reporter gene assay relative to control; format: functional, Hepacivirus hominis; settings: Huh-7, 72 h
How it was run: (§1)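 Huh-7 cells (5 × 10³/well) seeded 24 h, then infected with HCVpp or VSVGpp (HIV pNL4-3 luciferase backbone with HCV E1E2 or VSV G, made in 293T cells) with compound in 1% DMSO at 37 °C. Luciferase read 3 days post-infection. % inhibition = 100 − background-subtracted signal as % of DMSO wells. Duplicates, ≥3 repeats.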

Hepatitis C virus [4] = assay: (§2) Antiviral activity against HCV pseudoparticle harboring HCV envelope protein E1, E2 and HIV proviral DNA infected in HuH7 cells assessed as reduction in viral infection at 10 uM incubated with virus and compound for 3 hrs by luciferase reporter gene assay; format: functional, Hepacivirus hominis; settings: Huh-7, 3 h
How it was run: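 Pre-binding format: Huh-7 cells incubated with compound plus HCVpp at 4 °C for 3 h to allow virus binding. Readout is a luciferase pseudovirus-entry signal, normalised to 0.5% DMSO (final). An anti-CD81 antibody served as positive control.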

Hepatitis C virus [5] = assay: as §2, with “preincubated cells” for “incubated”, “test” for “virus and”, “3 hrs followed by viral infection measured after 72” for “3”; format: functional, Hepacivirus hominis; settings: Huh-7
How it was run: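 Pre-treatment format: Huh-7 cells incubated 3 h at 37 °C with compound in DMEM/10% FBS, then washed to remove unbound compound. Cells were then infected with HCVpp at 37 °C for 72 h. Luciferase readout, normalised to 0.5% DMSO (final).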

Hepatitis C virus [6] = assay: as §2, with “preincubated viral particle” for “incubated”, “cells” for “virus and compound”, “3 hrs followed by test compound addition measured after 72” for “3”; format: functional, Hepacivirus hominis; settings: Huh-7
How it was run: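 Post-binding format: Huh-7 cells incubated with HCVpp at 4 °C for 3 h, then washed thoroughly to remove unbound virus. Cells were then exposed to compound at 37 °C for 72 h. Luciferase readout, normalised to 0.5% DMSO (final).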

Hepatitis C virus [7] = assay: Antiviral activity against HCV pseudoparticle harboring HCV envelope protein E1 and E2 and HIV proviral DNA assessed as inhibition of pseudoparticle entry into human Huh7 cells measured after 3 days by luciferase reporter gene assay; format: functional, cell-based, Hepacivirus hominis; settings: Huh-7, 72 h
How it was run: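 Huh-7 cells infected with HCVpp with compound at six concentrations spanning the nanomolar range upward, 37 °C. Luciferase read 3 days post-infection, normalised to DMSO-only wells minus uninfected background. Each concentration in triplicate. IC50 is the mean of at least three independent determinations.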

Hepatitis C virus [8] = assay: Antiviral activity against HCV pseudoparticle harboring HCV envelope protein E1, E2 and HIV proviral DNA infected in HuH7 cells assessed as reduction in viral infection at 10 uM pretreated with virus for 6 hrs followed by compound addition measured after 72 hrs by luciferase reporter gene assay; format: functional, Hepacivirus hominis; settings: Huh-7
How it was run: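 Post-entry format: Huh-7 cells incubated with HCVpp at 37 °C for 6 h to allow entry but not reverse transcription, then washed. Compound added at 37 °C for a further 72 h. Luciferase readout, normalised to 0.5% DMSO (final).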

[9] = Selectivity index, ratio of CC50 for MDCK cells to IC50 for HCV pseudoparticle expressing envelope protein E1 and E2 to; format: functional
How it was run: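 SI = MDCK CC50 / HCVpp IC50. The IC50 came from HIV pNL4-3 luciferase pseudoparticles carrying HCV E1E2, made in 293T cells. Huh-7 cells (5 × 10³ per well, seeded 24 h earlier) were infected with compound present at 37 °C, and luciferase was read 3 days later. Inhibition was normalised to DMSO wells minus uninfected background. IC50 values are means of at least three independent determinations.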

[10] = Aqueous solubility of the compound at 100 ug/ml incubated for 1 hr; format: physicochemical; settings: buffer
[11] = Aqueous solubility of the compound at room temperature measured per 100 ml of solution; format: physicochemical; settings: buffer
[12] = tested on: Vesicular stomatitis virus; assay: Antiviral activity against VSV pseudoparticle harboring VSV G protein and HIV proviral DNA assessed as inhibition of pseudoparticle entry into human Huh7 cells measured after 3 days by luciferase reporter gene assay; format: functional, cell-based; settings: Huh-7; how it was run: as §1

Q: Which solubility [1] does the source give for CC1(C)CC[C@]2(C(=O)O)CC[C@]3(C)C(=CC[C@@H]4[C@@]5(C)CC[C@H](O)C(C)(C)[C@@H]5CC[C@]43C)[C@@H]2C1 [OLEANOLIC_ACID] here?
A: 0.05 µg/mL (≈ 0.109 µM)

Q: With CC(=O)OC[C@H]1O[C@@H]2O[C@H]3[C@H](OC(C)=O)[C@@H](OC(C)=O)[C@@H](O[C@H]4[C@H](OC(C)=O)[C@@H](OC(C)=O)[C@@H](O[C@H]5[C@H](OC(C)=O)[C@@H](OC(C)=O)[C@@H](O[C@H]6[C@H](OC(C)=O)[C@@H](OC(C)=O)[C@@H](O[C@H]7[C@H](OC(C)=O)[C@@H](OC(C)=O)[C@@H](O[C@H]1[C@H](OC(C)=O)[C@H]2OC(C)=O)O[C@@H]7COC(C)=O)O[C@@H]6COC(C)=O)O[C@@H]5Cn1cc(CNC(=O)[C@]25CCC(C)(C)C[C@@H]2C2=CC[C@@H]6[C@@]7(C)CC[C@H](O)C(C)(C)[C@@H]7CC[C@@]6(C)[C@]2(C)C[C@H]5O)nn1)O[C@@H]4COC(C)=O)O[C@@H]3COC(C)=O as the molecule, how does the CC50 at 48 h [2] read?
A: > 100 µM

Q: And the inhibition at 5 µM (Hepatitis C virus [3])?
A: 80%

Q: What about the inhibition at 10 µM (Hepatitis C virus [4]) of the same molecule?
A: 10 to 30%

Q: And the inhibition at 10 µM (Hepatitis C virus [5])?
A: 10 to 30%

Q: What about the inhibition at 10 µM (Hepatitis C virus [6]) of the same molecule?
A: > 90%

Q: And the pIC50 (Hepatitis C virus [7])?
A: 5.93

Q: What about the inhibition at 10 µM (Hepatitis C virus [8]) of the same molecule?
A: 10 to 30%

Q: What about the “Ratio CC50/IC50” value [9] of the same molecule?
A: >85

Q: Which solubility at 1 h [10] does the source give for C=C(C)[C@@H]1CC[C@]2(C(=O)O)CC[C@]3(C)[C@H](CC[C@@H]4[C@@]5(C)CC[C@H](O)C(C)(C)[C@@H]5CC[C@]43C)[C@@H]12 [BETULINIC ACID] here?
A: 0.02 µg/mL (≈ 0.0438 µM)

Q: Which solubility [11] does the source give for OC[C@H]1O[C@@H]2O[C@H]3[C@H](O)[C@@H](O)[C@@H](O[C@H]4[C@H](O)[C@@H](O)[C@@H](O[C@H]5[C@H](O)[C@@H](O)[C@@H](O[C@H]6[C@H](O)[C@@H](O)[C@@H](O[C@H]7[C@H](O)[C@@H](O)[C@@H](O[C@H]1[C@H](O)[C@H]2O)O[C@@H]7CO)O[C@@H]6CO)O[C@@H]5CO)O[C@@H]4CO)O[C@@H]3CO [ALFADEX] here?
A: 14.5 g

Q: Which results are given for C=C(C)[C@@H]1CC[C@]2(C(=O)NCc3cn(C[C@H]4O[C@@H]5O[C@H]6[C@H](O)[C@@H](O)[C@@H](O[C@H]7[C@H](O)[C@@H](O)[C@@H](O[C@H]8[C@H](O)[C@@H](O)[C@@H](O[C@H]9[C@H](O)[C@@H](O)[C@@H](O[C@H]%10[C@H](O)[C@@H](O)[C@@H](O[C@H]4[C@H](O)[C@H]5O)O[C@@H]%10CO)O[C@@H]9CO)O[C@@H]8CO)O[C@@H]7CO)O[C@@H]6CO)nn3)CC[C@]3(C)[C@H](CC[C@@H]4[C@@]5(C)CC[C@H](O)C(C)(C)[C@@H]5CC[C@]43C)[C@@H]12?
A: inhibition at 5 µM (Hepatitis C virus [3]): 60%; inhibition [12]: Active

Q: Which CC50 at 48 h [2] does the source give for CC1(C)CC[C@]2(C(=O)NCc3cn(C[C@H]4O[C@@H]5O[C@H]6[C@H](O)[C@@H](O)[C@@H](O[C@H]7[C@H](O)[C@@H](O)[C@@H](O[C@H]8[C@H](O)[C@@H](O)[C@@H](O[C@H]9[C@H](O)[C@@H](O)[C@@H](O[C@H]%10[C@H](O)[C@@H](O)[C@@H](O[C@H]4[C@H](O)[C@H]5O)O[C@@H]%10CO)O[C@@H]9CO)O[C@@H]8CO)O[C@@H]7CO)O[C@@H]6CO)nn3)[C@H](O)C[C@]3(C)C(=CC[C@@H]4[C@@]5(C)CC[C@H](O)C(C)(C)[C@@H]5CC[C@]43C)[C@H]2C1 here?
A: > 100 µM

Q: And the inhibition at 5 µM (Hepatitis C virus [3])?
A: 95%

Q: And the inhibition at 10 µM (Hepatitis C virus [4])?
A: 10 to 30%

Q: And the inhibition at 10 µM (Hepatitis C virus [5])?
A: 10 to 30%

Q: What about the inhibition at 10 µM (Hepatitis C virus [6]) of the same molecule?
A: > 90%

Q: And the pIC50 (Hepatitis C virus [7])?
A: 6.60

Q: What about the inhibition at 10 µM (Hepatitis C virus [8]) of the same molecule?
A: 10 to 30%

Q: What about the “Ratio CC50/IC50” value [9] of the same molecule?
A: >400

Q: Which results are given for C=C(C)[C@@H]1CC[C@]2(C(=O)NCc3cn(C[C@H]4O[C@@H]5O[C@H]6[C@H](OC(C)=O)[C@@H](OC(C)=O)[C@@H](O[C@H]7[C@H](OC(C)=O)[C@@H](OC(C)=O)[C@@H](O[C@H]8[C@H](OC(C)=O)[C@@H](OC(C)=O)[C@@H](O[C@H]9[C@H](OC(C)=O)[C@@H](OC(C)=O)[C@@H](O[C@H]%10[C@H](OC(C)=O)[C@@H](OC(C)=O)[C@@H](O[C@H]4[C@H](OC(C)=O)[C@H]5OC(C)=O)O[C@@H]%10COC(C)=O)O[C@@H]9COC(C)=O)O[C@@H]8COC(C)=O)O[C@@H]7COC(C)=O)O[C@@H]6COC(C)=O)nn3)CC[C@]3(C)[C@H](CC[C@@H]4[C@@]5(C)CC[C@H](O)C(C)(C)[C@@H]5CC[C@]43C)[C@@H]12?
A: inhibition at 5 µM (Hepatitis C virus [3]): 60%; inhibition [12]: Active

Q: Which results are given for CC1(C)CC[C@]2(C(=O)O)[C@H](O)C[C@]3(C)C(=CC[C@@H]4[C@@]5(C)CC[C@H](O)C(C)(C)[C@@H]5CC[C@]43C)[C@@H]2C1?
A: CC50 at 48 h [2]: 15.4 µM; Ratio CC50/IC50 [9]: 11
